The results in this text go back to ChEMBL document CHEMBL4004855, “Synthesis of hetero annulated isoxazolo-, pyrido- and pyrimido carbazoles: Screened for in vitro antitumor activity and structure activity relationships, a novel 2-amino-4-(3'-bromo-4'-methoxyphenyl)-8-chloro-11H-pyrimido[4,5-a]carbazole as an antitumor agent” (Eur J Med Chem, 2017).

Active and inactive are the calls of the source. The rule behind the calls is not given here.

What all share (assay type): functional, cell-based
In assay [1] the test system is A549. The experiment in a line: Induction of apoptosis in human A549 cells assessed as nuclear fragmentation after 24 hrs by DAPI-staining based fluorescence microscopic analysis. Summed up: (§1)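 Cells were grown on glass coverslips, treated for 24 h, fixed, and permeabilised with 0.2% Triton X-100 for 10 min at room temperature. They were then stained with DAPI for 3 min and examined by fluorescence microscopy for condensed chromatin and nuclear fragmentation. Untreated cells served as control.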

For assay [2], the system named is MCF7. The experiment in a line: Cytotoxicity against human MCF7 cells assessed as reduction in cell viability after 48 hrs by MTT assay. Conditions: for IC50: MCF7, 48 h. Summed up:
(§2)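 Cells kept in DMEM with 10% FBS, glutamine, HEPES and antibiotics at 37°C, 5% CO2. Seeded at 1×10⁴ cells/well and grown 48 h to 75% confluence, then exposed to serially diluted compounds for 48 h. MTT added for 4 h at 37 °C, formazan dissolved in DMSO, OD read at 620 nm. Viability is given as % of control OD, and IC50 is read from the viability-versus-concentration plot. Three independent experiments in triplicate.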
In general terms: Tetrazolium assays rely on reduction of a dye to a coloured formazan, in cell work by metabolically active cells.

Assay [3] relates to MCF7. The experiment in a line: Induction of morphological changes in human MCF7 cells assessed as membrane blebbing after 24 hrs by phase contrast microscopy.
The subject of assay [4] is A549. The experiment in a line: Induction of morphological changes in human A549 cells assessed as membrane blebbing after 24 hrs by phase contrast microscopy.
Assay [5] deals with MCF7. In words: Induction of apoptosis in human MCF7 cells assessed as chromatin condensation after 24 hrs by AO/EB-dual staining based fluorescent microscopic analysis. Summed up:
(§3)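 Treated cells were collected, washed in PBS (pH 7.2), and stained with an AO/EtBr mixture (1:1; […] each in water) for 2 min. They were then washed twice with PBS and viewed by fluorescence microscopy at 400× with a 480 nm excitation filter. Green marks intact membranes; orange/red marks damaged membranes and condensed nuclei. Untreated cells served as control.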

Assay [6] concerns MCF7. In words: Induction of apoptosis in human MCF7 cells assessed as nuclear fragmentation after 24 hrs by DAPI-staining based fluorescence microscopic analysis. Summed up:
as §1

The test system of assay [7] is A549. The experiment in a line: Induction of morphological changes in human A549 cells assessed as cell shrinkage after 24 hrs by phase contrast microscopy.
The subject of assay [8] is A549. In words: Cytotoxicity against human A549 cells assessed as reduction in cell viability after 48 hrs by MTT assay. Conditions: for IC50: A549, 48 h. The essentials:
as §2

Assay [9] concerns MCF7. The experiment in a line: Induction of morphological changes in human MCF7 cells assessed as formation of floating cells after 24 hrs by phase contrast microscopy.
Assay [10] relates to A549. In words: Induction of morphological changes in human A549 cells assessed as formation of floating cells after 24 hrs by phase contrast microscopy.
For assay [11], the system named is MCF7. In words: Induction of morphological changes in human MCF7 cells assessed as cell shrinkage after 24 hrs by phase contrast microscopy.
The test system of assay [12] is A549. The experiment in a line: Induction of apoptosis in human A549 cells assessed as chromatin condensation after 24 hrs by AO/EB-dual staining based fluorescent microscopic analysis. Summed up:
as §3

Regarding `COc1ccc(-c2nc(N)nc3c2ccc2c4cc(C)ccc4[nH]c23)cc1Br`, the outcome with A549 [1] and with MCF7 [6] was Active. Moreover, the Activity result in the assay on MCF7 [2], with MCF7 [3], in the assay on A549 [4], in the assay with A549 [7], with A549 [8] and in the assay with MCF7 [9] was “Dose-dependent effect” throughout. In addition, the Activity entry in the assay with A549 [10] and in the assay with MCF7 [11] was “Dose-dependent effect” in each case. The IC50 (as a rule, the midpoint of a concentration-inhibition curve) with MCF7 [2] was found to be 22 µM; in the assay with A549 [8], 24 µM. Moreover, the result in the assay on MCF7 [5] was inactive.

Regarding `COc1ccc(-c2nc(N)nc3c2ccc2c4cccc(C)c4[nH]c23)cc1Br`, the Activity result in the assay with MCF7 [2] and with A549 [8] was “Dose-dependent effect” throughout. Further, the IC50 in the assay on MCF7 [2] was 28 µM; with A549 [8] it was 31 µM.

For the compound `COc1ccc(-c2onc3c2CCc2c-3[nH]c3c(C)cccc23)cc1Br`, in the assay with MCF7 [2], the Activity result is “Dose-dependent effect” and the IC50 was found to be 32 µM. Besides, in the assay on A549 [8], the Activity result is “Dose-dependent effect” and the IC50 came out at 35 µM.

Turning to `CCOc1nc2c(c(-c3ccc(OC)c(Br)c3)c1C#N)CCc1c-2[nH]c2ccc(Cl)cc12`, the outcome in the assay with A549 [1] was inactive. For the same compound, the Activity entry in the assay with MCF7 [2], with MCF7 [3], with A549 [4], in the assay on A549 [7], with A549 [8] and in the assay on MCF7 [9] was “Dose-dependent effect” throughout. The Activity entry in the assay on A549 [10] and in the assay on MCF7 [11] was “Dose-dependent effect” in each case. Moreover, the IC50 in the assay with MCF7 [2] was found to be 25 µM; in the assay with A549 [8], 32 µM. In addition, in the assay on MCF7 [5], the outcome was Active.

As for `CCOc1nc2c(c(-c3ccc(OC)c(Br)c3)c1C#N)CCc1c-2[nH]c2ccc(C)cc12`, the Activity entry in the assay with MCF7 [2], in the assay with MCF7 [3], with A549 [4], in the assay on A549 [7], with A549 [8] and with MCF7 [9] was “Dose-dependent effect” in each case. The Activity result in the assay on A549 [10] and with MCF7 [11] was “Dose-dependent effect” throughout. Moreover, the half-maximal inhibitory concentration (IC50) in the assay on MCF7 [2] came out at 25 µM; in the assay with A549 [8] it was 29 µM. In addition, in the assay on MCF7 [5], the outcome was inactive. The outcome with MCF7 [6] and with A549 [12] was Active.

As for `COc1ccc(-c2onc3c2CCc2c-3[nH]c3ccc(C)cc23)cc1Br`, the result with A549 [1], in the assay with MCF7 [6] and in the assay on A549 [12] was Active. Moreover, the Activity result in the assay with MCF7 [2], in the assay with MCF7 [3], with A549 [4], in the assay with A549 [7], with A549 [8] and in the assay with MCF7 [9] was “Dose-dependent effect” in each case. Moreover, the Activity entry with A549 [10] and in the assay on MCF7 [11] was “Dose-dependent effect” throughout. Further, the results for the IC50 in the assay on MCF7 [2] and with A549 [8] were 21 µM and 28 µM, respectively. The result in the assay with MCF7 [5] was inactive.

On to `CCOc1nc2c(c(-c3ccc(OC)c(Br)c3)c1C#N)CCc1c-2[nH]c2c(C)cccc12`, for which, in the assay on MCF7 [2], the Activity result is “Dose-dependent effect” and the IC50 is 36 µM. Further, in the assay with A549 [8], the Activity result was “Dose-dependent effect” and the IC50 came to 39 µM.

In the case of `CCOc1nc2c(c(-c3ccc(OC)c(Br)c3)c1C#N)CCc1c-2[nH]c2ccccc12`, in the assay with MCF7 [2], the Activity entry is “Dose-dependent effect” and the IC50 was 35 µM. Moreover, in the assay with A549 [8], the Activity entry is “Dose-dependent effect” and the IC50 is 37 µM.

As for `COc1ccc(-c2nc(N)nc3c2ccc2c4ccccc4[nH]c23)cc1Br`, in the assay with MCF7 [2], the Activity entry is “Dose-dependent effect” and the IC50 is 26 µM. Besides, in the assay with A549 [8], the Activity result is “Dose-dependent effect” and the IC50 came to 29 µM.

Take `COc1ccc(-c2nc(N)nc3c2ccc2c4cc(Cl)ccc4[nH]c23)cc1Br`: the result in the assay on A549 [1] was inactive. Also, the Activity result in the assay on MCF7 [2], in the assay on MCF7 [3], with A549 [4], with A549 [7], with A549 [8] and in the assay on MCF7 [9] was “Dose-dependent effect” each time. Moreover, the Activity result in the assay on A549 [10] and in the assay on MCF7 [11] was “Dose-dependent effect” throughout. Besides, the IC50 was determined as 20 µM in the assay with MCF7 [2] and 25 µM in the assay on A549 [8]. Also, the result in the assay on MCF7 [5] and with A549 [12] was Active.

For the compound `COc1ccc(-c2onc3c2CCc2c-3[nH]c3ccccc23)cc1Br`, in the assay on MCF7 [2], the Activity entry is “Dose-dependent effect” and the IC50 came to 31 µM. Moreover, in the assay with A549 [8], the Activity entry was “Dose-dependent effect” and the IC50 was 33 µM.
